Active and inactive are the calls of the source. The rule behind the calls is not given here.
Key:
PC-12 [1] = experiment: Neuroprotection against H2O2-induced cell death in rat PC12 cells assessed as cell viability at 0.1 uM preincubated for 3 hrs followed by H2O2 stimulation measured after 2 hrs by MTT assay (reference value: 25.2 to 41.8%); format: functional; conditions: read-out: Activity
PC-12 [2] = experiment: Neuroprotection against H2O2-induced cell death in rat PC12 cells assessed as cell viability at 5 uM preincubated for 3 hrs followed by H2O2 stimulation measured after 2 hrs by MTT assay (reference value: 25.2 to 41.8%); format: functional; conditions: read-out: Activity
PC-12 [3] = experiment: Neuroprotection against H2O2-induced cell death in rat PC12 cells assessed as cell viability at 10 uM preincubated for 3 hrs followed by H2O2 stimulation measured after 2 hrs by MTT assay (reference value: 25.2 to 41.8%); format: functional; conditions: read-out: Activity
PC-12 [4] = experiment: Neuroprotection against H2O2-induced cell death in rat PC12 cells assessed as cell viability at 20 uM preincubated for 3 hrs followed by H2O2 stimulation measured after 2 hrs by MTT assay (reference value: 25.2 to 41.8%); format: functional; conditions: read-out: Activity
PC-12 [5] = experiment: Neuroprotection against H2O2-induced cell death in rat PC12 cells assessed as cell viability at 50 uM preincubated for 3 hrs followed by H2O2 stimulation measured after 2 hrs by MTT assay (reference value: 25.2 to 41.8%); format: functional; conditions: read-out: Activity
PC-12 [6] = experiment: Neuroprotection against H2O2-induced cell death in rat PC12 cells assessed as increase in cell viability preincubated for 3 hrs followed by H2O2 stimulation measured after 2 hrs by MTT assay; format: functional, cell-based
Acetylcholinesterase [7] = biological target: T1, Acetylcholinesterase (Electrophorus electricus, UniProt O42275); experiment: Inhibition of electric eel AChE using acetylthiocholine iodide as substrate pretreated for 5 mins followed by substrate addition by Ellman's method
Cholinesterase = Cholinesterase (Equus caballus, UniProt P81908); experiment: Inhibition of equine serum BuChE using butyrylthiocholine iodide as substrate pretreated for 5 mins followed by substrate addition by Ellman's method
Procedure, shortened: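 Ellman assay with horse serum BuChE (5 IU/mL) in 0.1 M phosphate buffer pH 8.0 with DTNB. Compound was preincubated with enzyme 5 min, then butyrylthiocholine iodide was added. Absorbance read at 412 nm. IC50 from a log concentration vs % inhibition curve; triplicate runs.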

[8] = biological target: Acetylcholinesterase (Electrophorus electricus) (UniProt O42275); experiment: Mixed-type inhibition of electric eel AChE using varying levels of acetylthiocholine iodide as substrate pretreated for 5 mins followed by substrate addition by Lineweaver-Burk plot analysis
Procedure, shortened: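 Electric eel AChE (5 IU/mL) by Ellman method in 0.1 M phosphate buffer pH 8.0 with DTNB. Inhibitor was preincubated 5 min, then acetylthiocholine iodide was added at different concentrations. Absorbance followed at 412 nm. Inhibition type from reciprocal Lineweaver-Burk plots; Ki from a secondary replot of slope vs inhibitor concentration.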

Acetylcholinesterase [9] = biological target: T1, Acetylcholinesterase; experiment: Non-competitive inhibition of electric eel AChE using varying levels of acetylthiocholine iodide as substrate pretreated for 5 mins followed by substrate addition by Lineweaver-Burk plot analysis
[10] = Inhibition of soybean 15-LOX assessed as reduction in conversion of linoleic acid to 13-hydroperoxylinoleic acid by spectrophotometric method; design: species or system Glycine max
Procedure, shortened: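 Soybean lipoxygenase type 1-B (final 167 U/mL) with compound (DMSO stock diluted in 0.1 M phosphate buffer pH 8) and linoleic acid (134 mM in ethanol) at room temperature. Formation of 13-hydroperoxylinoleic acid followed spectrophotometrically at 234 nm.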

[11] = biological target: Amyloid-beta precursor protein (Homo sapiens) (UniProt P05067); experiment: Inhibition of amyloid beta (1 to 42) (unknown origin) self-induced aggregation at 100 uM incubated for 48 hrs by thioflavin-T fluorescence assay relative to control
[12] = biological target: Amyloid-beta precursor protein (Homo sapiens) (UniProt P05067); experiment: Potency index, ratio of compound effect to rifampicin effect for inhibition of amyloid beta (1 to 42) (unknown origin) self-induced aggregation at 100 uM
SH-SY5Y = experiment: Neuroprotection against H2O2-induced cell death in human SH-SY5Y cells assessed as cell viability at 10 uM preincubated for 3 hrs followed by H2O2 addition measured after 24 hrs by MTT assay relative to control; format: functional; conditions: read-out: Activity
Procedure, shortened: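 SH-SY5Y cells grown in DMEM with 10% FBS, 1% L-glutamine and antibiotics, 5×10^3/well. Compound (10 or 50 µM) for 3 h before 250 µM H2O2, then 24 h incubation. MTT read at 570 nm after DMSO solubilization. Viability as blank-corrected % of untreated control; three independent experiments, mean ± SEM.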

PC-12 [13] = experiment: Cytotoxicity against rat PC12 cells assessed as effect on cell viability at 1 to 50 uM by MTT assay; format: cell-based; conditions: pc-12, 50 µM
PC-12 [14] = experiment: Inhibition of H2O2-induced ROS generation in rat PC12 cells assessed as intracellular ROS level at 50 uM preincubated for 6 hrs followed by H2O2 addition measured after 18 hrs by DCFH-DA staining based fluorimetric method relative to control; format: functional; design: scale not given: the % may be the effect or the level left
Procedure, shortened: (§1)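 PC12 cells at 1×10^4/well in RPMI with 10% FBS and penicillin/streptomycin, 24 h at 37 °C, 5% CO2. Test samples (1, 5, 10, 50 µM; ≤0.5% DMSO) for 6 h, PBS wash, then H2O2 150 µM for 18 h. Loaded with 10 µM DCFH-DA for 30 min at 37 °C in the dark, washed twice. DCF fluorescence read at ex 485/em 528 nm as % of untreated control. Three independent experiments, mean ± SEM.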

PC-12 [15] = experiment: Inhibition of H2O2-induced ROS generation in rat PC12 cells assessed as intracellular ROS level at 5 uM preincubated for 6 hrs followed by H2O2 addition measured after 18 hrs by DCFH-DA staining based fluorimetric method relative to control; format: functional; design: scale not given: the % may be the effect or the level left; procedure, shortened: as §1
PC-12 [16] = experiment: Inhibition of H2O2-induced ROS generation in rat PC12 cells preincubated for 6 hrs followed by H2O2 addition measured after 18 hrs by DCFH-DA staining based fluorimetric method; format: functional, cell-based; procedure, shortened: as §1
[17] = Metal chelating activity assessed as compound-Fe2+ complex formation at 20 uM after 30 mins by UV-visible spectrophotometric analysis
Procedure, shortened: (§2)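 Compound (final 20 µM in methanol) mixed with metal salt (CuCl2, FeSO4, ZnCl2, AlCl3, MgCl2 or CaCl2, final 20 µM in methanol). After 30 min at room temperature, UV spectra recorded from 200 to 500 nm in 1-cm quartz cells on a dual-beam spectrophotometer.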

[18] = Metal chelating activity assessed as compound-Cu2+ complex formation at 20 uM after 30 mins by UV-visible spectrophotometric analysis; procedure, shortened: as §2
[19] = Metal chelating activity assessed as compound-Ca2+ complex formation at 20 uM after 30 mins by UV-visible spectrophotometric analysis; procedure, shortened: as §2
[20] = Metal chelating activity assessed as compound-Al3+ complex formation at 20 uM after 30 mins by UV-visible spectrophotometric analysis; procedure, shortened: as §2
[21] = Metal chelating activity assessed as compound-Zn2+ complex formation at 20 uM after 30 mins by UV-visible spectrophotometric analysis; procedure, shortened: as §2
[22] = Metal chelating activity assessed as mole fraction of compound required to show 2:1 stoichiometry for compound-Cu2+ complex at 40 uM after 30 mins by UV titration method
Procedure, shortened: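 Molar ratio method: 2.5 mL of 40 µM ligand in methanol titrated with CuCl2 (1000 µM in methanol) in 0.01 mL steps. Absorbance at 365 nm plotted against mole fraction; stoichiometry read from where the two straight lines cross.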

T1 sequence (O42275 whole entry): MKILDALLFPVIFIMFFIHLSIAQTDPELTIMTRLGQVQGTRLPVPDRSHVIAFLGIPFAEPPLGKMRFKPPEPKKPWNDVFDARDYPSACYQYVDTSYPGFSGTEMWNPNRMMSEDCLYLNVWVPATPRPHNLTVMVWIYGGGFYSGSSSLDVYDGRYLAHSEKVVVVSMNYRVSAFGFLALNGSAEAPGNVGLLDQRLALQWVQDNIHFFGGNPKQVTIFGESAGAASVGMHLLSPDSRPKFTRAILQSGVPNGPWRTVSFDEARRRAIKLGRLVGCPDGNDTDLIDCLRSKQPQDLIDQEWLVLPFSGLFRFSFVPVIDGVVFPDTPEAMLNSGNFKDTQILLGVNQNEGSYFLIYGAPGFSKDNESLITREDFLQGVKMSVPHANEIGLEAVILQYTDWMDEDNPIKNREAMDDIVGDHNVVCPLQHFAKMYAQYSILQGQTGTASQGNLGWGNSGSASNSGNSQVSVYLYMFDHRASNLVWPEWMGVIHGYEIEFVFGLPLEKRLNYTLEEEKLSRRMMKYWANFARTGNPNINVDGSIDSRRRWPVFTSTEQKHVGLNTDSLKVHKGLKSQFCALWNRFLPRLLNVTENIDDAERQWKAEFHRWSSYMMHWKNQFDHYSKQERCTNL
Sequence of Amyloid-beta precursor protein (Homo sapiens) (P05067 whole entry): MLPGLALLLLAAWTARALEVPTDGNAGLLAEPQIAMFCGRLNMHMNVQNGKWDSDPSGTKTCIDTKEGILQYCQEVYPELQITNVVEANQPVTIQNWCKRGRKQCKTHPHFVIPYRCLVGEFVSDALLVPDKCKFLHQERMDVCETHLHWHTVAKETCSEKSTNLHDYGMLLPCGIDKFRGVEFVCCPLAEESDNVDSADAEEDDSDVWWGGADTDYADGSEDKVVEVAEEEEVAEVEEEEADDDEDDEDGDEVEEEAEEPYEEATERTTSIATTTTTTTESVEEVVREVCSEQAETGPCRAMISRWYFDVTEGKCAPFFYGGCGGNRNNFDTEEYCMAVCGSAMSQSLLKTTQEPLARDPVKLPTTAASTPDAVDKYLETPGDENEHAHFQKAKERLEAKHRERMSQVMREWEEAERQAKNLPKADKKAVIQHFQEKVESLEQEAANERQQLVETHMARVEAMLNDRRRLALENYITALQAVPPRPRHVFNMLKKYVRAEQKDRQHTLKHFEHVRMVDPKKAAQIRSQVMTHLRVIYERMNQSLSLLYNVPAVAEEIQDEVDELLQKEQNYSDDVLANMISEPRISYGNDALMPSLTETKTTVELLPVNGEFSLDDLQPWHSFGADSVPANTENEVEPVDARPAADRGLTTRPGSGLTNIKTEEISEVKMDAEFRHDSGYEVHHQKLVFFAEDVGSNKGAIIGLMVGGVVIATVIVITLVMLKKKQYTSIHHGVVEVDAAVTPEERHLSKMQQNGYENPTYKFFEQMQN
Sequence of Acetylcholinesterase (Electrophorus electricus) (O42275 24-633 limits assumed): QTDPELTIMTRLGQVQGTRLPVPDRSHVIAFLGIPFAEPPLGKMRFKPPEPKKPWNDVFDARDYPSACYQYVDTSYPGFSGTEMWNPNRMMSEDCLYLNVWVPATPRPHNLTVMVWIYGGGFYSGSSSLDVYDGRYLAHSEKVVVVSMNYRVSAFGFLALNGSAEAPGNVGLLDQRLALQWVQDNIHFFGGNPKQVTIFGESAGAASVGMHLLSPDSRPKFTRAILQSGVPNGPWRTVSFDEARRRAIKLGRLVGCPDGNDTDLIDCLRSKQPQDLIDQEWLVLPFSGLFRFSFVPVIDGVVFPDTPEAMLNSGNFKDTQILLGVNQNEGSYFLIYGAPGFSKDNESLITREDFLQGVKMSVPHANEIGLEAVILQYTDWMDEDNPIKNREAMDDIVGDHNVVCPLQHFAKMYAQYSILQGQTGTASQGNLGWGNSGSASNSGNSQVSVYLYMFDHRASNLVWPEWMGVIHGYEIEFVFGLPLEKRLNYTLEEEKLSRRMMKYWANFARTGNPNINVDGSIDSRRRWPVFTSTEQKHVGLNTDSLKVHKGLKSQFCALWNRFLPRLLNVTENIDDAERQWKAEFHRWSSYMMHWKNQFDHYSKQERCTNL
Sequence of Cholinesterase (P81908 whole entry): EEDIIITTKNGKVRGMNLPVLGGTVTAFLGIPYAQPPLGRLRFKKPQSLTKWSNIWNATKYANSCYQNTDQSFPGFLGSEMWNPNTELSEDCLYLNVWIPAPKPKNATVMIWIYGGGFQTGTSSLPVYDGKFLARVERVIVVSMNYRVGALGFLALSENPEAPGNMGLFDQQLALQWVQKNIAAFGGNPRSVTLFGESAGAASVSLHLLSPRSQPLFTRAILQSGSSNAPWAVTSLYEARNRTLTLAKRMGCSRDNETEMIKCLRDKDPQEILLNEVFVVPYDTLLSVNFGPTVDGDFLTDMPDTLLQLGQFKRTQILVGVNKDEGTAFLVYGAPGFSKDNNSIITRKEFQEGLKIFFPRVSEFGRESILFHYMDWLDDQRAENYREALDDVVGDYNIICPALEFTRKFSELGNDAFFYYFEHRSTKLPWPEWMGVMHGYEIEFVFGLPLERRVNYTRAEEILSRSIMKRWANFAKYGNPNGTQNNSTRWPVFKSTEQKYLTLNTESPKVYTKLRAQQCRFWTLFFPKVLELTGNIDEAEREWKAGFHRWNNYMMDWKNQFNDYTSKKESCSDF

Structure (SMILES): COc1ccc(-c2cc3ccc(OCCCn4cc(CNC(=O)CCCCC5CCSS5)nn4)cc3oc2=O)cc1OC (centres undefined)
- viability at 0.1 µM (PC-12 [1]): 36.4%
- viability at 5 µM (PC-12 [2]): 40.6%
- viability at 10 µM (PC-12 [3]): 43.5%
- viability at 20 µM (PC-12 [4]): 45.6%
- viability at 50 µM (PC-12 [5]): 49.5%
- Activity (PC-12 [6]): Dose-dependent effect
- IC50 (Acetylcholinesterase [7]): 16.4 µM
- IC50 (Cholinesterase): 49.4 µM
- inhibition [8]: Active
- Ki (Acetylcholinesterase [9]): 6.91 µM
- IC50 [10]: > 100 µM
- inhibition [11]: 51.2%
- Ratio [12]: 2
- viability at 10 µM (SH-SY5Y): 64%
- Activity (PC-12 [13]): Non-Toxic
- Activity (PC-12 [14]): 91.6%
- Activity (PC-12 [15]): 79.32%
- inhibition (PC-12 [16]): Dose-dependent effect
- Activity [17]: Active
- Activity [18]: Active
- Activity [19]: inactive
- Activity [20]: inactive
- Activity [21]: inactive
- Activity [22]: 0.5 molar ratio

— ChEMBL document CHEMBL4152262, “Design, synthesis and evaluation of novel multi-target-directed ligands for treatment of Alzheimer's disease based on coumarin and lipoic acid scaffolds” (Eur J Med Chem, 2018)
